Assay [1] in a line: Inhibition of cytochrome-bd oxidase in Mycobacterium bovis BCG assessed as replicating ATP by measuring ATP depletion incubated for 15 hrs in presence of Q203 by BacTiter-Glo luminescence assay. On the set-up: species or system Mycobacterium tuberculosis variant bovis BCG. Put shortly: (§1)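 Cultures grown in Middlebrook 7H9 with 0.05% Tween 80, 0.5% glycerol, BSA fraction V, D-glucose and NaCl. Cells pelleted, resuspended in glycerol-free medium at about 10^7 CFU/mL, added to compound dilutions. Plates incubated 15 h at 37°C. BacTiter-Glo reagent added, luminescence read after 12 min to give ATP level. IC50 from curve fitting.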

A short description of assay [2]: Inhibition of cytochrome-bd oxidase in Mycobacterium bovis BCG assessed as replicating ATP by measuring ATP depletion incubated for 15 hrs in absence of Q203 by BacTiter-Glo luminescence assay. Set-up: species or system Mycobacterium tuberculosis variant bovis BCG. In a few lines:
as §1

For `COc1ccc(CCNc2ncnc3sccc23)cc1`, the IC50 (commonly the midpoint of a concentration-inhibition curve) in assay [1] is over 0.05 mM.
As to `COc1ccc(CCNc2ncnc3ccsc23)cc1`, the values for the IC50 in assay [2] and in assay [1] were over 50 mM and 42.8 mM, respectively.
The matching figures for `CN(C)c1ccc(CCNc2ncnc3ccsc23)cc1`: over 50 mM and 38.9 mM.
The corresponding values for `FC(F)(F)Oc1ccc(CCNc2ncnc3ccsc23)cc1` are over 50 mM and 12.6 mM.
For the compound `COc1nc2ccc(Br)cc2cc1[C@@H](c1ccccc1)[C@@](O)(CCN(C)C)c1cccc2ccccc12` [BEDAQUILINE], the IC50 in assay [2] came out at 0.17 mM; in assay [1] it was 0.09 mM.
The matching figures for `Clc1ccc(CCNc2ncnc3ccsc23)cc1`: over 50 mM and 30.4 mM.
As to `FS(F)(F)(F)(F)c1ccc(CCNc2ncnc3ccsc23)cc1`, the IC50 was over 50 mM in assay [2] and 27.1 mM in assay [1].
On to `Cc1ccc(CCNc2ncnc3ccsc23)cc1`, for which the IC50 in assay [2] is over 50 mM; in assay [1], 40.4 mM.
The corresponding values for `FC(F)(F)Oc1ccc(CNc2ncnc3ccsc23)cc1` are over 50 mM and 38.1 mM.
The matching figures for `FC(F)(F)c1ccccc1CCNc1ncnc2ccsc12`: over 50 mM and 12.4 mM.
On to `FC(F)(F)c1ccc(Oc2ccc(Nc3ncnc4ccccc34)cc2)cc1`, for which the IC50 is over 50 mM in assay [2] and 0.8 mM in assay [1].
The corresponding values for `FC(F)(F)c1cccc(CCNc2ncnc3ccsc23)c1` are over 50 mM and 25.6 mM.
The corresponding values for `c1ccc(CCNc2ncnc3ccsc23)cc1` are over 50 mM and 43.3 mM.
The corresponding values for `Clc1ccc(CCNc2ncnc3ccsc23)cc1Cl` are over 50 mM and 25.6 mM.
Turning to `CC(C)(C)c1ccc(CCNc2ncnc3ccsc23)cc1`, the IC50 was over 50 mM in assay [2] and 5.8 mM in assay [1].
As for `FC(F)(F)c1ccc(CCNc2ncnc3ccsc23)cc1`, the IC50 in assay [2] was over 50 mM; in assay [1], 33.1 mM.
The corresponding values for `FC(F)(F)Oc1ccc(Nc2ncnc3ccsc23)cc1` are over 50 mM and 22.9 mM.

The values are drawn from ChEMBL document CHEMBL4680071, “Structure guided generation of thieno[3,2-d]pyrimidin-4-amine Mycobacterium tuberculosis bd oxidase inhibitors” (RSC Med Chem, 2021).
